Active and inactive are the calls of the source. The calls are words filed in the database; no cut-off is given here.
Assays:
L929 = test: Cytotoxicity against mouse L929 cells assessed as reduction in cell viability; assay type: cell-based
2008 = test: Selectivity index, ratio of EC50 for inhibition of MRP1 (unknown origin) expressed in 2008/MRP1 cells assessed as reversal of doxorubicin resistance to Inhibition of BCRP (unknown origin) expressed in MCF7/MX100 cells assessed as reversal of topotecan resistance; assay type: cell-based; details: Homo sapiens
Method in brief: (§1)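 Selectivity index is the EC50 against the other transporter's line divided by the EC50 in the BCRP line. All values come from 5-day MTS reversal assays. These use topotecan in HEK293/R2 (0–2000 nM) or MCF7-MX100 (0–100 μM), doxorubicin in 2008/MRP1, and paclitaxel in LCC6MDR, each with modulator at 0–1000 nM.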

Homo sapiens [1] = organism: Homo sapiens; test: Selectivity index, ratio of EC50 for inhibition of MRP1 (unknown origin) expressed in 2008/MRP1 cells assessed as reversal of doxorubicin resistance to EC50 for inhibition of BCRP (unknown origin) transfected in HEK293/R2 cells assessed as reversal of topotecan resistance; assay type: cell-based; method in brief: as §1
Homo sapiens [2] = organism: Homo sapiens; test: Selectivity index, ratio of EC50 for inhibition of P-gp (unknown origin) expressed in LCC6MDR cells assessed as reversal of paclitaxel resistance to EC50 for inhibition of BCRP (unknown origin) transfected in HEK293/R2 cells assessed as reversal of topotecan resistance; assay type: cell-based; method in brief: as §1
Homo sapiens [3] = organism: Homo sapiens; test: Selectivity index, ratio of EC50 for inhibition of P-gp (unknown origin) expressed in LCC6MDR cells assessed as reversal of paclitaxel resistance to EC50 for Inhibition of BCRP (unknown origin) expressed in MCF7/MX100 cells assessed as reversal of topotecan resistance; assay type: cell-based; method in brief: as §1
[4] = target: T1, Broad substrate specificity ATP-binding cassette transporter ABCG2 (Homo sapiens, UniProt Q9UNQ0); test: Inhibition of BCRP (unknown origin) expressed in human HEK293/R2 cells assessed as increase in intracellular mitoxantrone accumulation by measuring fold change at 2 uM after 2 hrs in presence of mitoxantrone by flow cytometry analysis relative to control; assay type: cell-based; details: hek293/r2, 2 h
T1 sequence (Q9UNQ0 whole entry): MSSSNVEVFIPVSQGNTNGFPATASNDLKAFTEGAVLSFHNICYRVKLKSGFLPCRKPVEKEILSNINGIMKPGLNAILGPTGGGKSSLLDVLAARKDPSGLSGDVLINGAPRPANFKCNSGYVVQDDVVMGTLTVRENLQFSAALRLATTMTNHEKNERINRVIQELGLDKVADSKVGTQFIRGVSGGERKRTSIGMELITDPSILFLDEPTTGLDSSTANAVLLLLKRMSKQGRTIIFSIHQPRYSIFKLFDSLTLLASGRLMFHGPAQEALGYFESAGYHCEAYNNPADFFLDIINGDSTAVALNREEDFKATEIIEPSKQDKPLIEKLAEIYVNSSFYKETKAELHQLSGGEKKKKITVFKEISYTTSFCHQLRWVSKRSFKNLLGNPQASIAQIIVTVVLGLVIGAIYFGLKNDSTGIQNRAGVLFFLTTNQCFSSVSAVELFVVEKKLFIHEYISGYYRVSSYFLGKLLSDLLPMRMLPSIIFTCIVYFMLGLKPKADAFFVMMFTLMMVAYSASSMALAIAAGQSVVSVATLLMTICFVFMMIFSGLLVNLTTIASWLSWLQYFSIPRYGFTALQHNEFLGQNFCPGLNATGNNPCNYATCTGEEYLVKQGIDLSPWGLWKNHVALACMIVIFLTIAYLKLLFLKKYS
Method in brief: (§2)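 5 × 10^5 HEK293/pcDNA3.1 or HEK293/R2 cells in 1 mL were incubated 2 hr at 37 °C with 50 μM topotecan or 5 μM mitoxantrone plus 1 or 2 μM modulator, with DMSO as the vehicle control. Cells were washed in cold PBS and resuspended in FACS buffer. Flow cytometry read FL1 (topotecan) or FL4 (mitoxantrone) over 50,000 events, normalized to wild-type cells.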

Homo sapiens [5] = organism: Homo sapiens; test: Selectivity index, ratio of EC50 for inhibition of P-gp (unknown origin) expressed in LCC6MDR cells assessed as reversal of mitoxantrone resistance to EC50 for inhibition of BCRP (unknown origin) expressed in HEK293/R2 cells assessed as reversal of mitoxantrone resistance; assay type: cell-based
Method in brief: (§3)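 Selectivity index is the EC50 in 2008/MRP1 or LCC6MDR divided by the EC50 in HEK293/R2. All three lines were measured by 5-day mitoxantrone co-incubation with modulator, with MTS/PMS read-out at 490 nm.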

Homo sapiens [6] = organism: Homo sapiens; test: Selectivity index, ratio of EC50 for inhibition of MRP1 (unknown origin) expressed in 2008/MRP1 cells assessed as reversal of mitoxantrone resistance to EC50 for inhibition of BCRP (unknown origin) expressed in HEK293/R2 cells assessed as reversal of mitoxantrone resistance; assay type: cell-based; method in brief: as §3
[7] = target: T1, Broad substrate specificity ATP-binding cassette transporter ABCG2; test: Inhibition of BCRP (unknown origin) expressed in wild type HEK293/pcDNA3.1 cells assessed as increase in intracellular mitoxantrone accumulation at 1 to 2 uM after 2 hrs in presence of mitoxantrone by flow cytometry analysis relative to control; assay type: cell-based; details: hek293, 2 h, dose 1-2 µM; method in brief: as §2
[8] = target: T1, Broad substrate specificity ATP-binding cassette transporter ABCG2; test: Inhibition of BCRP (unknown origin) expressed in human HEK293/R2 cells assessed as increase in intracellular topotecan accumulation by measuring fold change at 1 uM after 2 hrs in presence of topotecan by flow cytometry analysis relative to control; assay type: cell-based; details: hek293/r2, 2 h; method in brief: as §2
HEK293 = test: Effect on BCRP protein expression in human HEK293/R2 cells at 1 to 3 uM after 24 hrs by flow cytometric analysis; assay type: functional, cell-based; details: dose 1-3 µM
Method in brief: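 HEK293/R2 and HEK293/pcDNA3.1 cells were exposed to 0, 1 or 3 μM compound for 24 hr, with 0.1–0.3% DMSO as solvent control. Cells were trypsinized and stained with FITC anti-human BCRP for 45 min at 4 °C, with an IgG2b-FITC isotype control. Surface signal was read by flow cytometry on FL1 over 50,000 events.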

[9] = target: T1, Broad substrate specificity ATP-binding cassette transporter ABCG2; test: Inhibition of BCRP (unknown origin) expressed in wild type HEK293/pcDNA3.1 cells assessed as increase in intracellular topotecan accumulation at 1 to 2 uM after 2 hrs in presence of topotecan by flow cytometry analysis relative to control; assay type: cell-based; details: hek293, 2 h, dose 1-2 µM; method in brief: as §2
[10] = target: T1, Broad substrate specificity ATP-binding cassette transporter ABCG2; test: Inhibition of BCRP (unknown origin) expressed in human HEK293/R2 cells assessed as increase in intracellular mitoxantrone accumulation by measuring fold change at 1 uM after 2 hrs in presence of mitoxantrone by flow cytometry analysis relative to control; assay type: cell-based; details: hek293/r2, 2 h; method in brief: as §2
[11] = target: T1, Broad substrate specificity ATP-binding cassette transporter ABCG2; test: Inhibition of BCRP (unknown origin) expressed in human HEK293/R2 cells assessed as increase in intracellular topotecan accumulation by measuring fold change at 2 uM after 2 hrs in presence of topotecan by flow cytometry analysis relative to control; assay type: cell-based; details: hek293/r2, 2 h; method in brief: as §2
BCRP (ABCG2) [12] = target: T2, BCRP (ABCG2) (Homo sapiens, UniProt Q9UNQ0); test: Inhibition of BCRP (unknown origin) expressed in HEK293/R2 cells assessed as conformational change by measuring increase in 5D3 shift at 10 uM preincubated for 15 mins followed by FITC mouse antihuman BCRP antibody addition measured after 30 mins by flow cytometry analysis; assay type: cell-based; details: HEK293/R2 cells expressing BCRP, time 45 min
T2 sequence (Q9UNQ0 whole entry): T1 sequence (Q9UNQ0 whole entry)
Method in brief: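 HEK293/R2 cells (5 x 10⁵) in FACS buffer (0.1 % BSA, 1 mM EDTA in PBS) were pre-incubated with compound for 15 min at 37 °C with shaking. FITC anti-human BCRP antibody (clone 5D3) was then added for 30 min at 37 °C. Cells were washed and read by flow cytometry (FL1, 50,000 events). Compound-only FITC background and the DMSO-control signal were subtracted, and the shift was expressed as % of the 1 µM Ko143 shift.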

BCRP (ABCG2) [13] = target: T2, BCRP (ABCG2); test: Inhibition of BCRP (unknown origin) expressed in HEK293/R2 cells assessed as conformational change by measuring increase in 5D3 shift at 1 uM preincubated for 15 mins followed by FITC mouse antihuman BCRP antibody addition measured after 30 mins by flow cytometry analysis; assay type: cell-based; details: HEK293/R2 cells expressing BCRP, time 45 min
Method in brief: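 5 × 10^5 HEK293/R2 cells in FACS buffer were shaken 15 min at 37 °C with 1 μM compound. FITC 5D3 anti-BCRP was then added for 30 min at 37 °C and fluorescence read by flow cytometry on FL1. Compound-only background was subtracted and the untreated DMSO shift removed. Result is % of the 1 μM Ko143-induced shift.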

SMILES	IC50 (L929)	Ratio EC50 2008	Ratio EC50 (Homo sapiens [1])	Ratio EC50 (Homo sapiens [2])	Ratio EC50 (Homo sapiens [3])	further results
COC(=O)c1cccc(COc2c(-c3ccc(OCCOCCOCCn4cc(CN(C)Cc5ccccc5)nn4)cc3)oc3ccccc3c2=O)c1	> 100 µM	35	62	51	29	–
COC(=O)c1cccc(COc2c(-c3ccc(OCCOCCn4cc(CCN5C(=O)c6ccccc6C5=O)nn4)cc3)oc3ccccc3c2=O)c1	> 100 µM	10	22	22	10	–
COC(=O)c1cccc(COc2c(-c3ccc(OCCOCCOCCn4cc(CN(CCO)Cc5ccccc5)nn4)cc3)oc3ccccc3c2=O)c1	> 100 µM	625	714	220	193	fold change (FC) [4]: 5.8; Ratio EC50 (Homo sapiens [5]): 5; Ratio EC50 (Homo sapiens [6]): 4; inhibition (INH) [7]: Not Active; fold change (FC) [8]: 7.1; Activity (HEK293): inactive; inhibition (INH) [9]: Not Active; fold change (FC) [10]: 6.5; fold change (FC) [11]: 7
COC(=O)c1cccc(COc2c(-c3ccc(OCCOCCN=[N+]=[N-])cc3)oc3ccccc3c2=O)c1	67.5 µM	20	12	12	20	–
COC(=O)c1cccc(COc2c(-c3ccc(OCCOCCOCCn4cc(CCN5C(=O)c6ccccc6C5=O)nn4)cc3)oc3ccccc3c2=O)c1	> 100 µM	–	6	6	–	–
COC(=O)c1cccc(COc2c(-c3ccc(OCCOCCn4cc(CNc5ccccc5)nn4)cc3)oc3ccccc3c2=O)c1	> 100 µM	23	38	38	23	–
O=c1c(O)c(-c2ccc(O)c(O)c2)oc2cc(O)cc(O)c12 [QUERCETIN]	–	–	–	–	–	inhibition at 0.5 h, 10 µM (BCRP (ABCG2) [12]): 39%
C#CCCCCOc1ccc(-c2oc3ccccc3c(=O)c2OCc2cccc(C(=O)OC)c2)cc1	> 100 µM	30	23	19	24	–
COC(=O)c1cccc(COc2c(-c3ccc(OCCCCc4cn(CCOCCO)nn4)cc3)oc3ccccc3c2=O)c1	13.3 µM	36	100	61	22	–
CCOc1ccc(-c2nc3cc(-c4nc5cc(N6CCN(C)CC6)ccc5[nH]4)ccc3[nH]2)cc1	–	–	–	–	–	inhibition at 0.5 h, 10 µM (BCRP (ABCG2) [12]): 19%
COC(=O)c1cccc(COc2c(-c3ccc(OCCOCCn4cc(CN(Cc5ccccc5)Cc5ccccc5)nn4)cc3)oc3ccccc3c2=O)c1	> 100 µM	34	31	31	34	–
COc1cc2c(cc1OC)CN(CCc1ccc(NC(=O)c3cccc4c(=O)c5cccc(OC)c5[nH]c34)cc1)CC2	–	–	–	–	–	inhibition at 0.5 h, 1 µM (BCRP (ABCG2) [13]): 100%
COC(=O)c1cccc(COc2c(-c3ccc(OCCOCCOCCN=[N+]=[N-])cc3)oc3ccccc3c2=O)c1	28.4 µM	60	118	35	18	–
COC(=O)c1cccc(COc2c(-c3ccc(OCCOCCn4cc(CN(C)Cc5ccccc5)nn4)cc3)oc3ccccc3c2=O)c1	> 100 µM	286	67	67	286	fold change (FC) [4]: 6.3; Ratio EC50 (Homo sapiens [5]): 38; Ratio EC50 (Homo sapiens [6]): 40; inhibition (INH) [7]: Not Active; fold change (FC) [8]: 7.2; Activity (HEK293): inactive; inhibition (INH) [9]: Not Active; fold change (FC) [10]: 6.2; fold change (FC) [11]: 7
COC(=O)c1cccc(COc2c(-c3ccc(OCCOCCOCCn4cc(CCCCOc5ccc(C=O)cc5)nn4)cc3)oc3ccccc3c2=O)c1	37.8 µM	23	46	53	26	–

— ChEMBL document CHEMBL4825764, “Flavonoid Monomers as Potent, Nontoxic, and Selective Modulators of the Breast Cancer Resistance Protein (ABCG2)” (J Med Chem, 2021)
